# How the values were obtained:
# Candida albicans [1] = assay: Antifungal activity against Candida albicans ATCC 10231 after 48 hrs by broth microdilution technique; format: functional; conditions: ATCC 10231, 48 h
# Procedure, shortened: (§1)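 Yeasts were tested by CLSI broth microdilution in RPMI-1640 buffered to pH 7.0 with MOPS, with compound from 250 down to 0.98 in DMSO stocks. Trays were held at 30 °C in a moist, dark chamber. MIC100, the lowest concentration giving total visual inhibition against the growth control, was read by eye at 48 h.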
# Saccharomyces cerevisiae = assay: Antifungal activity against Saccharomyces cerevisiae ATCC 9763 after 48 hrs by broth microdilution technique; format: functional; conditions: ATCC 9763, 48 h; procedure, shortened: as §1
# Cryptococcus neoformans [2] = assay: Antifungal activity against Cryptococcus neoformans ATCC 32264 after 48 hrs by broth microdilution technique; format: functional; conditions: ATCC 32264, 48 h; procedure, shortened: as §1
# Aspergillus fumigatus = assay: Antifungal activity against Aspergillus fumigatus ATCC 26934 after 48 hrs by broth microdilution technique; format: functional; conditions: ATCC 26934, 48 h
# Procedure, shortened: (§2)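 Moulds and dermatophytes were run by CLSI broth microdilution in MOPS-buffered RPMI-1640 at pH 7.0. Aspergillus was incubated at 30 °C and dermatophytes at 28–30 °C, in a moist, dark chamber. MIC100, the lowest concentration with no visible growth, was read visually at a time set by growth of the control fungus.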
# Aspergillus flavus = assay: Antifungal activity against Aspergillus flavus ATCC 9170 after 48 hrs by broth microdilution technique; format: functional; conditions: ATCC 9170, 48 h; procedure, shortened: as §2
# Aspergillus niger = assay: Antifungal activity against Aspergillus niger ATCC 9029 after 48 hrs by broth microdilution technique; format: functional; conditions: ATCC 9029, 48 h; procedure, shortened: as §2
# Nannizzia gypsea = assay: Antifungal activity against Microsporum gypseum CCC 115 after 48 hrs by broth microdilution technique; format: functional; conditions: CCC 115, 48 h; procedure, shortened: as §2
# Trichophyton rubrum = assay: Antifungal activity against Trichophyton rubrum CCC 113 after 48 hrs by broth microdilution technique; format: functional; conditions: CCC 113, 48 h
# [3] = tested on: Trichophyton mentagrophytes; assay: Antifungal activity against Trichophyton mentagrophytes ATCC 9972 after 48 hrs by broth microdilution technique; format: functional; conditions: ATCC 9972, 48 h; procedure, shortened: as §2
# Candida albicans [4] = assay: Antifungal activity against Candida albicans CCC 125 after 48 hrs by broth microdilution technique; format: functional; conditions: CCC 125, 48 h
# Candida albicans [5] = assay: Antifungal activity against Candida albicans CCC 126 after 48 hrs by broth microdilution technique; format: functional; conditions: CCC 126, 48 h
# Candida albicans [6] = assay: Antifungal activity against Candida albicans CCC 127 after 48 hrs by broth microdilution technique; format: functional; conditions: CCC 127, 48 h
# Candida albicans [7] = assay: Antifungal activity against Candida albicans CCC 128 after 48 hrs by broth microdilution technique; format: functional; conditions: CCC 128, 48 h
# Candida albicans [8] = assay: Antifungal activity against Candida albicans CCC 129 after 48 hrs by broth microdilution technique; format: functional; conditions: CCC 129, 48 h
# Candida albicans [9] = assay: Antifungal activity against Candida albicans CCC 130 after 48 hrs by broth microdilution technique; format: functional; conditions: CCC 130, 48 h
# Nakaseomyces glabratus = assay: Antifungal activity against Candida glabrata CCC 115 after 48 hrs by broth microdilution technique; format: functional; conditions: CCC 115, 48 h
# Candida parapsilosis = assay: Antifungal activity against Candida parapsilosis CCC 124 after 48 hrs by broth microdilution technique; format: functional; conditions: Lodderomyces parapsilosis, CCC 124, 48 h
# Pichia kudriavzevii = assay: Antifungal activity against Candida krusei CCC 117 after 48 hrs by broth microdilution technique; format: functional; conditions: CCC 117, 48 h
# Candida tropicalis = assay: Antifungal activity against Candida tropicalis CCC 131 after 48 hrs by broth microdilution technique; format: functional; conditions: CCC 131, 48 h
# Cryptococcus neoformans [10] = assay: Antifungal activity against Cryptococcus neoformans IM 983040 after 48 hrs by broth microdilution technique; format: functional; conditions: IM 983040, 48 h
# Procedure, shortened: (§3)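 C. neoformans was tested by 96-well RPMI-1640 microdilution, with DMSO-matched growth and sterility control wells. Plates were incubated 48 h at 30 °C in a moist, dark chamber and read at OD405. % inhibition = 100 − (CTW − SCW)/(GCW − SCW), in duplicate. For the clinical isolates, MIC80 and MIC50 are the lowest concentrations giving 80% and 50% inhibition.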
# Cryptococcus neoformans [11] = assay: Antifungal activity against Cryptococcus neoformans IM 972724 after 48 hrs by broth microdilution technique; format: functional; conditions: IM 972724, 48 h; procedure, shortened: as §3
# Cryptococcus neoformans [12] = assay: Antifungal activity against Cryptococcus neoformans IM 042074 after 48 hrs by broth microdilution technique; format: functional; conditions: IM 042074, 48 h; procedure, shortened: as §3
# Cryptococcus neoformans [13] = assay: Antifungal activity against Cryptococcus neoformans IM 983036 after 48 hrs by broth microdilution technique; format: functional; conditions: IM 983036, 48 h; procedure, shortened: as §3
# Cryptococcus neoformans [14] = assay: Antifungal activity against Cryptococcus neoformans IM 00319 after 48 hrs by broth microdilution technique; format: functional; conditions: IM 00319, 48 h; procedure, shortened: as §3
# Cryptococcus neoformans [15] = assay: Antifungal activity against Cryptococcus neoformans IM 972751 after 48 hrs by broth microdilution technique; format: functional; conditions: IM 972751, 48 h; procedure, shortened: as §3
# Cryptococcus neoformans [16] = assay: Antifungal activity against Cryptococcus neoformans ATCC 32264 at 31.2 ug/ml after 48 hrs; format: functional; conditions: ATCC 32264, 48 h; procedure, shortened: as §3
# Candida albicans [17] = assay: Antifungal activity against Candida albicans CCC 130 after 24 hrs by broth microdilution technique; conditions: CCC 130, 24 h
compound,measurement,setting,value
Fc1ccc2nc(-c3cccnc3)ccc2c1,MIC,Candida albicans [1],> 250 µg/mL
same,MIC,Saccharomyces cerevisiae,> 250 µg/mL
same,MFC,Cryptococcus neoformans [2],250 µg/mL
same,MIC,Cryptococcus neoformans [2],62 µg/mL
same,MFC,Aspergillus fumigatus,250 µg/mL
same,MIC,Aspergillus fumigatus,125 µg/mL
same,MFC,Aspergillus flavus,250 µg/mL
same,MIC,Aspergillus flavus,125 µg/mL
same,MFC,Aspergillus niger,> 250 µg/mL
same,MIC,Aspergillus niger,250 µg/mL
same,MFC,Nannizzia gypsea,62 µg/mL
same,MIC,Nannizzia gypsea,62 µg/mL
same,MFC,Trichophyton rubrum,62 µg/mL
same,MIC,Trichophyton rubrum,62 µg/mL
same,MFC,[3],62 µg/mL
same,MIC,[3],62 µg/mL
Cc1ccc2nc(-c3ccncc3)ccc2c1,MFC,Candida albicans [1],250 µg/mL
same,MIC,Candida albicans [1],125 µg/mL
same,MIC50,Candida albicans [1],15.6 µg/mL
same,MIC80,Candida albicans [1],31.2 µg/mL
same,MFC,Saccharomyces cerevisiae,125 µg/mL
same,MIC,Saccharomyces cerevisiae,62 µg/mL
same,MFC,Cryptococcus neoformans [2],125 µg/mL
same,MIC,Cryptococcus neoformans [2],62 µg/mL
same,MIC50,Cryptococcus neoformans [2],7.8 µg/mL
same,MIC80,Cryptococcus neoformans [2],31.2 µg/mL
same,MFC,Aspergillus fumigatus,125 µg/mL
same,MIC,Aspergillus fumigatus,62 µg/mL
same,MFC,Aspergillus flavus,125 µg/mL
same,MIC,Aspergillus flavus,62 µg/mL
same,MFC,Aspergillus niger,250 µg/mL
same,MIC,Aspergillus niger,125 µg/mL
same,MFC,Nannizzia gypsea,62 µg/mL
same,MIC,Nannizzia gypsea,62 µg/mL
same,MFC,Trichophyton rubrum,62 µg/mL
same,MIC,Trichophyton rubrum,62 µg/mL
same,MFC,[3],62 µg/mL
same,MIC,[3],62 µg/mL
same,MIC50,Candida albicans [4],31.2 µg/mL
same,MIC80,Candida albicans [4],125 µg/mL
same,MIC50,Candida albicans [5],31.2 µg/mL
same,MIC80,Candida albicans [5],62.5 µg/mL
same,MIC50,Candida albicans [6],31.2 µg/mL
same,MIC80,Candida albicans [6],125 µg/mL
same,MIC50,Candida albicans [7],31.2 µg/mL
same,MIC80,Candida albicans [7],125 µg/mL
same,MIC50,Candida albicans [8],62.5 µg/mL
same,MIC80,Candida albicans [8],125 µg/mL
same,MIC80,Candida albicans [9],125 µg/mL
same,MIC50,Nakaseomyces glabratus,7.8 µg/mL
same,MIC80,Nakaseomyces glabratus,15.6 µg/mL
same,MIC50,Candida parapsilosis,7.8 µg/mL
same,MIC80,Candida parapsilosis,31.2 µg/mL
same,MIC50,Pichia kudriavzevii,31.2 µg/mL
same,MIC80,Pichia kudriavzevii,62.5 µg/mL
same,MIC50,Candida tropicalis,15.6 µg/mL
same,MIC80,Candida tropicalis,125 µg/mL
same,MIC50,Cryptococcus neoformans [10],7.8 µg/mL
same,MIC80,Cryptococcus neoformans [10],31.2 µg/mL
same,MIC50,Cryptococcus neoformans [11],15.6 µg/mL
same,MIC80,Cryptococcus neoformans [11],31.2 µg/mL
same,MIC50,Cryptococcus neoformans [12],15.6 µg/mL
same,MIC80,Cryptococcus neoformans [12],31.2 µg/mL
same,MIC50,Cryptococcus neoformans [13],31.2 µg/mL
same,MIC80,Cryptococcus neoformans [13],62.5 µg/mL
same,MIC50,Cryptococcus neoformans [14],15.6 µg/mL
same,MIC80,Cryptococcus neoformans [14],31.2 µg/mL
same,MIC50,Cryptococcus neoformans [15],7.8 µg/mL
same,MIC80,Cryptococcus neoformans [15],31.2 µg/mL
same,inhibition at 31.2 µg/mL,Cryptococcus neoformans [16],80%
same,MIC50,Candida albicans [17],62.5 µg/mL
Clc1ccc2nc(-c3ccncc3)ccc2c1,MIC,Candida albicans [1],> 250 µg/mL
same,MIC,Saccharomyces cerevisiae,> 250 µg/mL
same,MFC,Cryptococcus neoformans [2],250 µg/mL
same,MIC,Cryptococcus neoformans [2],125 µg/mL
same,MIC,Aspergillus fumigatus,> 250 µg/mL
same,MIC,Aspergillus flavus,> 250 µg/mL
same,MIC,Aspergillus niger,> 250 µg/mL
same,MFC,Nannizzia gypsea,125 µg/mL
same,MIC,Nannizzia gypsea,125 µg/mL
same,MFC,Trichophyton rubrum,125 µg/mL
same,MIC,Trichophyton rubrum,125 µg/mL
same,MFC,[3],125 µg/mL
same,MIC,[3],125 µg/mL

# From ChEMBL document CHEMBL2157922, “Synthesis and antifungal activity of diverse C-2 pyridinyl and pyridinylvinyl substituted quinolines” (2012)
